In the library only some 12% were active in any assay of this set; here they are far more common.
Diaph act CS – counter-screen for diaphorase-based assays: diaphorase activators and chemical reducers; Diaphorase/resazurin coupled assay, resorufin fluorescence, 16 min; hits give high values; 1 = vehicle wells, 0 = NADH-free wells; activation factor at 20 µM; actives 0.005% (n = 190,000); AID 1229;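 active = diaphorase activity raised at least twofold by the compound at 20 µM; inactive = activation factor below 2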
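System – purified diaphorase enzyme from Clostridium kluyveri · Input – enzyme 0.07 U/mL final · Also added – final NADH 0.114 mM, resazurin 0.1 mM · Measured by – fluorescence of resorufin, 544 nm excitation, 590 nm emission · Timing – 16 min enzyme reaction, ambient temperature · Measure – resorufin increase flagging diaphorase activators or reducers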
ROMK mod – modulates human ROMK potassium channel activity; Tet-inducible ROMK, thallium flux fluorescence; actives lie on both sides; B-score at 10 µM; actives 2% (n = 130,000); AID 1918;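 active = signal ratio slope over the read window, or its plate-corrected B-score, at least 3 SD from the plate mean, either direction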;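 also: B-score of the F/F0 ratio slope over 7 to 12 s after thallium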
Diaphorase inh – inhibits diaphorase or chemically oxidizes, flagging diaphorase assay artifacts; diaphorase resazurin-to-resorufin fluorescence, NADH, 16 min; bacterial (C. kluyveri) enzyme, not human; inhibition, % at 20 µM; actives 0.69% (n = 190,000);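 active = primary screen inhibition at 20 µM above a set limit, cut at about 50% in these data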;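 also: plate controls were DMSO with full reaction for no effect and wells lacking NADH for full effect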
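controls = No-NADH positive control and DMSO neutral control | system = Clostridium kluyveri diaphorase enzyme | timing = reaction incubation of 16 min at room temperature | signal = resorufin fluorescence 544/590 nm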
Cl transport mod – KCC2 (human) Cl- transport modulation | AID 1456 | B-score of Tl+ flux slope (higher = more flux/activation; lower = inhibition) at 10 µM | actives 2.2% (n = 190,000) | KCC2 cells, thallium flux FluoZin-2 fluorescence | Q9H2X9;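 active = thallium flux slope and its plate-corrected score both differing from the plate sample mean at a set confidence after two filtering rounds, in either direction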;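 also: slope of fluorescence scaled to starting intensity during 10 to 20 s after thallium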
Target sequence (Q9H2X9 whole entry, looked up): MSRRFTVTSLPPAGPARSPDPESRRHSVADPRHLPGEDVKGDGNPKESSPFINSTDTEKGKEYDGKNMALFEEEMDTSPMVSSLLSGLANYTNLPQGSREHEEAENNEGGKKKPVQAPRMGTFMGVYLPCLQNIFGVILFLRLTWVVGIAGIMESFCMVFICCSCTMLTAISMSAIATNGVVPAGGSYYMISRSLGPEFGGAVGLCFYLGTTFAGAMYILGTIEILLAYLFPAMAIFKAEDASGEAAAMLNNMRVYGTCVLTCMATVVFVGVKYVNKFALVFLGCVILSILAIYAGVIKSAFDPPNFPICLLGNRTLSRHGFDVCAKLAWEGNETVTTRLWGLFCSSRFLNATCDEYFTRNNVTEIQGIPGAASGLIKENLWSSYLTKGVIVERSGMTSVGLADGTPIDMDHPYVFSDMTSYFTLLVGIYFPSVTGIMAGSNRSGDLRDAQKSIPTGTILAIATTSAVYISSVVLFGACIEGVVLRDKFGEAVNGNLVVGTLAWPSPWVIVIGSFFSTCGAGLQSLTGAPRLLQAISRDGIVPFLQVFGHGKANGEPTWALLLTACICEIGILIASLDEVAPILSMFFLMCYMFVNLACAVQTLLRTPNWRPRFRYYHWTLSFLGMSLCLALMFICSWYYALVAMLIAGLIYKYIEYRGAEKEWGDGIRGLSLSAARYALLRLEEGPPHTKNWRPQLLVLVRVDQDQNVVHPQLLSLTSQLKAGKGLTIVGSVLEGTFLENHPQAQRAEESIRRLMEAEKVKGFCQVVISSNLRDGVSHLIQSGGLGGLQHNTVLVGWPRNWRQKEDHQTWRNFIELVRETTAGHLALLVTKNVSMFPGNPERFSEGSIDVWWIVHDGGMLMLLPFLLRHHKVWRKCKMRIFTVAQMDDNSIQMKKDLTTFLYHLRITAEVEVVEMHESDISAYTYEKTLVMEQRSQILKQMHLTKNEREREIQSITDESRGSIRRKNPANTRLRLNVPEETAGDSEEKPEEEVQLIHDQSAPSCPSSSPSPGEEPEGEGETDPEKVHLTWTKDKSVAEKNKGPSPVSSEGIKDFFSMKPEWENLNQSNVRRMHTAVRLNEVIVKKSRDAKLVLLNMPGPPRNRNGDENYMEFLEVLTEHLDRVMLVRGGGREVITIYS
L major viab – Leishmania major promastigote growth inhibition; actives 9% (n = 200,000); inhibition, % at 10 µM; Leishmania major promastigotes, resazurin fluorescence viability; AID 1063; in the data active = inhibition above about 50%;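 also: promastigotes grown with compound for 44 hours at 28 °C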
WT yeast gro inh – growth inhibition of WT yeast, mitochondrial fusion screen. mitochondrial fusion phenotypic screen, WT strain. inhibition, % at 10 µM. actives 2.1% (n = 190,000). AID 1362; in the data active = inhibition above about 58%; tested in S. cerevisiae
Active calls of the source: *; / = no result shown.

SMILES	Diaph act CS	ROMK mod	Diaphorase inh	Cl transport mod	L major viab	WT yeast gro inh
C/C(=N/NC(=O)CNC(=O)Cc1ccccc1)c1ccco1	0.9	-0.01	11	0.68	63*	-15
O=C(CSc1nc2ccccc2n1Cc1ccccc1)N/N=C/c1ccco1	0.7	/	26	0.73	50*	-9
CCc1nnc(NC(=O)CCC(=O)NCCc2ccc(OC)c(OC)c2)s1	0.9	0.13	7	0.44	61*	-1
COC(=O)c1ccc(CN2CCN(C3CCCCC3)C(CCO)C2)cc1 (centres undefined)	1	0.54	2	/	54*	-10
CN(C)CCOc1ccccc1C(C)(C)C	0.8	0.88	16	/	-4	-14
COc1ccc(CC(=O)NCc2n[nH]c(=S)n2-c2cccc(Cl)c2)cc1	0.8	-0.44	18	-0.47	4	-8
O=C(Nc1cccc(NC(=O)c2cccnc2Cl)c1)c1ccco1	1	/	3	-2	12	-6
CC1(C)CC(=O)c2cc(C(=O)NCc3ccco3)c(=O)n(-c3ccccc3)c2C1	0.9	0.71	10	1.1	44	0
CCOC(=O)c1c(-c2ccc(C)o2)csc1NC(=O)CN1CCCCC1	0.9	-1	15	-0.23	39	83*
CCCCCCOC(=O)/C=C/c1c(C)[nH]c(=O)[nH]c1=O	0.9	/	10	0.94	94*	1
C/C(=N/Nc1nc(-c2ccccc2)cc(-c2ccc(F)cc2)n1)c1cccc(N)c1	0.9	/	9	-0.83	42	68*
O=Cc1ccc(-c2ccc([N+](=O)[O-])cc2Cl)o1	1	0.58	0	0.0044	60*	13
O=C(NCc1ccco1)c1ccc(Cn2cc([N+](=O)[O-])cn2)o1	1	-0.1	5	1.4	-4	-10
Cc1ccccc1-c1oc(C)c(C)[n+]1[O-]	0.9	-0.72	11	0.014	-3	-24
COC(=O)Cc1cc(=O)[nH]c(/N=C(\N)Nc2ccccc2C)n1	1	/	4	-0.58	0	-11
CC1CN(CC(O)COc2ccc(C(C)C)cc2)CC(C)O1 (centres undefined)	0.9	/	10	-0.033	92*	19
Cc1ccc(S(=O)(=O)N(C)C)cc1NC(=O)[C@H](Cc1ccccc1)N1C(=O)c2ccccc2C1=O	0.8	1.1	16	2	-7	11
COc1ccc(CN2CCN(C(C)C)C(CCO)C2)cc1Cn1cncn1 (centres undefined)	1	/	-1	/	-4	7
COc1ccc(CN2CCN(S(=O)(=O)c3ccc(NC(C)=O)cc3)CC2)cc1	/	/	/	0.35	/	/
Cc1cccn2c(CN3CCCN(C=O)CC3)c(C(=O)N(C)CCc3ccccc3)nc12	0.9	-0.1	10	1.4	-2	/
O=C(NN1CCOCC1)c1cc(-c2cccc(Cl)c2)nc2ccccc12	0.9	0.76	6	/	-3	7
CCCCCNCc1ccc(Cl)cc1	1	0.29	2	0.4	51*	-9
CN=c1scc(-c2cccs2)n1/N=C/c1ccc(O)c(O)c1O	0.3	/	68*	-2.2	-10	24
CC(Cc1ccccc1)C(=O)Nc1ccccc1 (centres undefined)	1.1	-0.55	-7	0.43	-6	14
N#C/C(=N\Nc1ccccc1)C(=N)N1CCCCCC1	/	/	/	0.7	/	/
SMILES	Diaph act CS	ROMK mod	Diaphorase inh	Cl transport mod	L major viab	WT yeast gro inh
O=C(C1CCCCC1)N(Cc1ccccc1)c1ccccn1	0.9	/	8	-0.49	-4	84*
Cc1cc(C)c(S(=O)(=O)N(C)c2ccccc2)c(C)c1	0.9	-0.9	14	-0.51	14	0
Cc1nc(=O)c(-c2ccccc2)c(C)n1CCCCCC(=O)O	0.9	-0.21	11	/	-4	83*
O=c1oc2ccccc2c2c1C(c1ccc(Cl)cc1)Nc1ccc3ccccc3c1-2 (centres undefined)	0.9	1.2	12	0.23	87*	29
O=C(CN(CCc1ccccc1)S(=O)(=O)c1ccc(Br)cc1)N/N=C/c1ccc2c(c1)OCO2	0.9	0.27	6	-0.35	-4	2
CNC(=S)N(CCc1c(C)[nH]c2ccc(OC)cc12)Cc1cccnc1	0.9	0.17	14	0.034	33	-7
CCn1c(SCC(=O)Nc2nc3ccc(C)cc3s2)nc2c(c1=O)SC(C)C2 (centres undefined)	0.9	/	14	-2	24	29
CCc1ccc(OCC(=O)N/N=C/c2cc([N+](=O)[O-])ccc2N2CCCCCC2)cc1	0.8	/	18	1.2	100*	12
CC(=O)c1ccc(OCC(O)CN(C)Cc2cccs2)cc1 (centres undefined)	0.9	-0.023	11	/	7	-7
O=C(Nc1ccc([N+](=O)[O-])cc1)c1cc2ccccc2nc1Cl	/	/	/	0.61	/	/
O=C(C1=C[C@@H](c2ccc(C(F)(F)F)cc2)C[C@@H](OCCCCO)O1)N1CCN(Cc2ccc3c(c2)OCO3)CC1	0.7	/	29	0.047	38	21
Fc1ccc(CN2CCN3CCCC3C2C2CCCCC2)cc1F (centres undefined)	0.9	/	14	0.0024	99*	20
COc1ccc(-n2cc(C(=O)Nc3cc([N+](=O)[O-])ccc3OC)c3ccccc3c2=O)cc1	0.8	-0.043	17	0.38	77*	17
Cc1ccnc(NS(=O)(=O)c2ccc(N)cc2)n1	0.9	/	6	0.25	-2	2
CCc1nnc(NC(=O)C2CCCN2C(=O)Nc2ccccc2)s1 (centres undefined)	0.8	0.92	16	-1.7	-9	-4
CCOc1c(Cl)cc(CNCC(C)C)cc1Cl	/	-2.1	/	0.58	68*	16
CCOc1nc(NCc2ccco2)nc(Nc2ccccc2F)n1	0.8	/	18	-0.3	9	-18
COc1cccc(/C=C/C(=O)OCC(=O)Nc2ccc(S(=O)(=O)N3CCCC3)cc2)c1	0.8	/	22	1.3	68*	3
Cc1cc(C)n2c(SCC(=O)N(CC(C)C)c3c(N)n(CC(C)C)c(=O)[nH]c3=O)nnc2n1	0.9	0.67	6	/	-6	-10
CN1CCN(C(c2cccc(Cl)c2)c2ccccc2Cl)CC1 (centres undefined)	1	-1.6	2	1.2	98*	23
O=C(Oc1cccc(N2C(=O)CCC2=O)c1)C1CC(=O)N(c2ccc(Br)cc2)C1 (centres undefined)	0.9	-0.48	12	-1.4	-8	9
CCOC(=O)C1C(=O)C=C(c2ccc(Br)cc2)CC1c1ccco1 (centres undefined)	0.8	/	15	-0.88	5	62*
COc1ccc(N2CCN(C(=O)c3cc4c(-c5cccc(OC)c5)nn(C)c4s3)CC2)cc1	0.8	/	21	-0.38	62*	29
Cc1[nH]n(-c2nc(-c3ccc(Cl)cc3)cs2)c(=O)c1N=Nc1ccc(O)cc1	1	0.72	-5	-0.12	71*	18
